# Source: PubChem
# CHOP UPR activ = activators of apoptotic arm of unfolded protein response (CHOP) | activation, % at 10 µM | AID 449763 | CHO-CHOP luciferase reporter, UPR activation, luminescence; percent of tunicamycin response over DMSO baseline | 330,000 tested, 0.34% active;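 active means at 10 µM dose, activation of 40% or more, normalized to positive control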;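 further: 100% = tunicamycin at 10 µg/mL and 0% = DMSO alone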
#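 measured by = luciferase luminescence | assay system = CHO-CHOP cells, stable luciferase reporter of PERK-eIF2a-CHOP signalling | amount = 500 reporter cells seeded per well | timing = 6 h compound exposure at 37 °C after overnight seeding | controls = positive tunicamycin 10 µg/mL, negative DMSO alone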
# UPR XBP1 act = adaptive UPR (XBP1) activation; 330,000 tested, 0.33% active; activation, % at 20 µM; CHO-XBP1 luciferase reporter, IRE1-XBP1 UPR activation, luminescence; percent of tunicamycin response, DMSO as zero; AID 463104;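 active means versus positive control, 20 µM dose yields 30% or more activation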;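 further: 100% = tunicamycin at 10 µg/mL and 0% = DMSO only wells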
#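 Material: CHO-XBP1 cells stably carrying IRE1-XBP1-driven luciferase reporter / Amount: 1000 cells per well / Compound: 20 µM, 1% DMSO / Times: 6 h treatment, 37 °C / Detection: luciferase luminescence / Measure: % activation of reporter signal versus tunicamycin and DMSO controls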
# CHOP inhibitor = blocks CHOP induction under ER stress; CHO-K1 CHOP-promoter luciferase, tunicamycin-induced, 15-18 h; inhibition, % at 10 µM; 220,000 tested, 3.8% active;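 active means compounds that reduced the stress-induced luciferase reporter signal by more than about 70% of percent inhibition, limit read from the data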;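 further: 0% = tunicamycin plus vehicle and 100% = wells without tunicamycin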
# Lmaj promast = reduces viability of Leishmania major promastigotes | resazurin fluorescence viability | inhibition, % at 10 µM | 200,000 tested, 9% active | AID 1063; in the data active means inhibition above about 50%;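 further: promastigotes grown with compound for 44 hours at 28 °C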
# T cruzi inh = blocks replication of Trypanosoma cruzi; T. cruzi beta-gal in NIH3T3, luminescence, 90 h; inhibition, % (no concentration beside the values); 300,000 tested, 1.4% active;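 active means mean inhibition across valid replicates above about 55%, limit read from the data; inconclusive means mean below that limit but half or more replicates reach it; inactive means mean below it, under half of replicates reach it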;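 further: signal also drops with host cell toxicity which is not excluded here; 0% = plate median of DMSO wells and 100% = zero luminescence signal; higher percent means less beta-gal luminescence so fewer parasites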
#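 compound dosing = single 50 nL compound addition per well in DMSO | material = NIH/3T3 host cells with β-galactosidase reporter T. cruzi | input = 5,000 host fibroblasts per well | timing = ≥90 h infection period, 3 h prior cell attachment | read-out basis = percent inhibition of parasite-derived β-gal signal | detection = GalScreen β-gal luminescence, detergent lysis, 60 min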
# Dynein cargo inh = blocks dynein driven cargo transport along microtubules. 3617.4 mouse cells, GR-EGFP nuclear translocation imaging; test concentration mostly 20 µM; stimulated with dexamethasone, 1 µM; stronger effect = lower value. z-score, hits read low. 220,000 tested, 0.47% active. AID 1381;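 active means plate z-score of nuclear minus cytoplasmic receptor signal below a set negative limit, without overly bright fluorescence or cell loss, cut at about -3.5 in these data, passing the limit was not always enough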;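 further: z-score of nuclear minus cytoplasmic ring GR-EGFP intensity difference per well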
#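 Buffer or medium: tet-free, stripped-serum medium; reagent: dexamethasone at 1.0 µM final, 30 min; incubation: 48 h induction, 1 h compound, 30 min dex at 37 °C; measured by: formaldehyde fixation, Hoechst nuclear stain, 10x automated fluorescence imaging; read-out: nuclear-to-cytoplasmic GR-EGFP distribution per well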
# * marks the source's active call; other numbers are inactive results; ? = inconclusive; . = no result given. This is one part of a sample in which hits are shown more often than they occur.
SMILES,CHOP UPR activ,UPR XBP1 act,CHOP inhibitor,Lmaj promast,T cruzi inh,Dynein cargo inh
CN(Cc1ccccc1)c1nc2c(c(=O)[nH]c(=O)n2C)n1CCOc1ccccc1,0,14,-1,55*,10,-0.93
Cc1cccc(C)c1NC(=O)C1CCCN1C(=O)NCc1ccccc1 (configuration not stated),1,0,.,.,-9,.
CCOc1ccc(S(=O)(=O)NCCc2ccccn2)cc1,-1,-2,.,.,.,.
Cc1cccc(N2CCN(C(=S)Nc3ccc4nc(N5CCOCC5)cc(C)c4c3)CC2C)c1 (configuration not stated),6,0,88*,8,52,-0.52
COc1ccc(C(=O)NCCCN(C)CCCNC(=O)c2ccc(OC)cc2)cc1,2,-2,.,.,17,.
NC(=O)CN1C(=O)C(O)(CC(=O)/C=C\C=C\c2ccccc2)c2ccccc21 (configuration not stated),1,0,-2,39,-30,-1.1
CCCc1nc2nc(C)c(NS(=O)(=O)c3ccc([N+](=O)[O-])cc3)c(=O)n2[nH]1,1,-1,.,.,-9,.
COc1cccc(CNC(=O)CN2C(=O)CSc3ccc(S(=O)(=O)N4CCCCC4)cc32)c1,1,1,.,.,4,.
CC1CCN(S(=O)(=O)c2ccc(NC(=O)CN3CCN(C)CC3)cc2)CC1,1,2,1,24,59*,1
O=C(O)c1cccc(N/N=C/C2=C(Cl)c3cc(Cl)ccc3SC2)c1,.,.,33,-13,-6,-2
Cn1c(=O)c2c(nc(SCCN3CCOCC3)n2Cc2ccc(F)cc2)n(C)c1=O,2,-1,31,1,-5,-0.42
Cc1cc(C)c(C(=O)c2ccc(C(=O)NC(C)(C)C)cc2)c(C)c1,2,-3,64,48,13,-0.51
COc1ccccc1N(Cc1ccccc1)S(=O)(=O)c1cccc(C(=O)Nc2ccc(C(C)=O)cc2)c1,6,2,1,75*,32,0.9
COc1ccc(-c2nnc(N3CCC(C)CC3)c3ccccc23)cc1,0,0,85*,-6,34,-0.27
Cc1ccc(-c2nn(-c3ccccc3)cc2C2CC(c3cccs3)=NN2C(=O)CCC(=O)O)cc1 (configuration not stated),2,-4,13,-6,2,1.1
O=C(CN1CCC(C(O)(c2ccccc2)c2ccccc2)CC1)Nc1cc(Cl)ccc1Cl,1,-3,-52,32,55*,1
CC(C)c1ccccc1-n1c(SCC(=O)N2CCN(c3ccccc3)CC2)nnc1-c1cccnc1,2,-7,37,96*,19,1.4
Cc1cccc(Nc2nnc(SCC(=O)Nc3cccnc3Cl)s2)c1,1,1,-23,62*,-23,-0.38
O=C(O)c1cccc(Nc2nc(-c3ccccc3)nc3ccccc23)c1,-3,6,.,.,-1,.
CCCc1ccc(S(=O)(=O)N(C)S(=O)(=O)c2ccc(F)cc2)cc1,3,-3,.,.,20,.
Cc1cccc(/C=N/NC(=O)c2ccc(NC(=O)c3cccc(Cl)c3)cc2)n1,1,19,.,.,-2,.
CCOc1ccccc1OCCCC(=O)Nc1sccc1C(N)=O,2,1,0,4,0,0.61
CCCCN1CC(COCc2ccccc2)Oc2ccccc2S1(=O)=O (configuration not stated),2,-2,.,.,.,.
CN(C)c1nnnn1-c1cccc(Oc2ncc(C(F)(F)F)cc2Cl)c1,0,0,10,0,12,1.8
O=C(N/N=C/c1cccc(Cl)c1Cl)Nc1ccccc1,3,3,71*,-3,1,0.59
SMILES,CHOP UPR activ,UPR XBP1 act,CHOP inhibitor,Lmaj promast,T cruzi inh,Dynein cargo inh
COc1ccc(C(=O)C2CCCN(Cc3ccc(C#CCCO)cc3)C2)cc1F (configuration not stated),0,-2,22,50*,59*,0.34
COc1ccc(/C=C/C(=O)C23CC4CC(CC(C4)C2)C3)cc1CN1CCOCC1,2,-1,47,66*,48,-2
Cc1[nH]n(-c2ccccc2)c(=O)c1/C=N/N1C(=O)c2cccc3cccc(c23)C1=O,-1,0,24,59*,-13,0.29
C[n+]1cccc(O)c1SCc1ccccc1,-1,5,.,.,-20,.
CCOC(=O)C1=C(C)N=C2SC=C(C)N2C1c1ccc(OC)cc1 (configuration not stated),0,-2,-9,-3,6,0.6
Cc1ccc(C2C(C=Nc3c(C)n(C)n(-c4ccccc4)c3=O)=C(c3ccccc3)Oc3ccccc32)cc1 (configuration not stated),-1,-3,37,56*,33,0.41
Cc1cccc(C)c1NC(=O)CN(C)C(=O)c1ccccc1OCc1ccc(F)cc1,0,-2,.,.,-10,.
Clc1ccc(OCc2noc(-c3ccsc3)n2)c(Cl)c1,4,5,0,.,15,-0.68
CCOC(=O)C1CCN(C(=O)Nc2cc(Cl)cc(Cl)c2)CC1,1,-2,12,.,9,0.5
O=C(CC(NC(=O)C(F)(F)F)c1ccccc1)Nc1nnc(CCc2ccccc2)s1 (configuration not stated),-2,-4,94*,2,-13,-0.11
Cc1cc(/C=N/NC(N)=S)c(C)n1-c1ccc(Cl)c(Cl)c1,5,23,27,100*,53,1.4
Cc1cc(C)nc(SCC(=O)N(C)CC(=O)Nc2c(Cl)cccc2Cl)n1,-1,-3,.,.,-3,.
COc1ccc(NC(=O)CN2CCc3ccccc3C2)c([N+](=O)[O-])c1,3,-3,.,.,19,.
Cc1ccccc1C(=O)NC1CCN(CC(=O)Nc2ccc(Br)cc2)CC1,0,-1,.,.,15,.
CCC(=O)NC(c1cccc([N+](=O)[O-])c1)c1c(OC(C)=O)ccc2ccccc12 (configuration not stated),-1,0,-3,80*,-8,0.38
Cc1ccc(NC(=O)CSc2nnc(-c3ccccn3)n2N)c(Br)c1,1,-2,4,.,-1,-0.35
O=S(=O)(c1ccc(Cl)c(NC(=S)N/N=C/c2ccc(O)cc2)c1)N1CCOCC1,4,4,29,88*,-11,0.27
N#CC1(NC(=O)CSc2nnc3n2CCCCC3)CCCCC1,1,0,.,.,.,.
CC(C)N1CCc2c(sc(NC(=O)c3cc4cc([N+](=O)[O-])ccc4s3)c2C(N)=O)C1,3,2,78*,100*,-1,-0.079
O=C1OC(c2ccc(F)cc2)=N/C1=C\c1ccc(Br)o1,1,-1,73*,-4,4,-2.2
OCC1(CCCc2ccccc2)CCN(C2CCSCC2)CC1,0,5,11,84*,1,-0.3
COc1ccc(N(C)S(=O)(=O)c2cccc(C(=O)Nc3nc4ccccc4[nH]3)c2)cc1,0,10,0,47,-4,-0.51
